The source of these data is ChEMBL document CHEMBL5131565, “Structure-Guided Optimization of Small-Molecule Folate Uptake Inhibitors Targeting the Energy-Coupling Factor Transporters” (J Med Chem, 2022).

pIC50: −log10 of the molar value. Values after ≈ are worked out from the molar mass of the structure shown.

The target in data set [1] is T1, Energy-coupling factor transporter transmembrane protein EcfT (Lactobacillus casei, UniProt A0A510WMC0).
T1 sequence (A0A510WMC0 whole entry): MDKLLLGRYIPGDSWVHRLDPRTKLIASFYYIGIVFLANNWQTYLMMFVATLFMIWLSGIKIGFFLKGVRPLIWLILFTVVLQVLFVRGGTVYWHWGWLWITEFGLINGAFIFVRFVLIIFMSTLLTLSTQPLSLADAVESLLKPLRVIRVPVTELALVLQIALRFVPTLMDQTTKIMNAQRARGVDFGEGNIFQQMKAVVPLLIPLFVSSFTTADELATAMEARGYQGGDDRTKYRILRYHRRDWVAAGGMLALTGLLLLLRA
As to the kind of experiment: Inhibition of Lactobacillus casei ECF-FolT assessed as inhibition of radiolabelled folic acid uptake pre-incubated for 10 mins followed tritium labeled folic acid addition measured after 30 mins by liquid scintillation analysis. The arrangement: species or system Lacticaseibacillus casei. In short, it runs like this: (§1)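 Whole-cell *L. casei* assay of ECF-FolT-mediated folate uptake. Compounds were first tested at 50 μM and reported as % inhibition. IC50 was determined for those giving more than 70% inhibition at 50 μM. Data come from two independent experiments, each run in duplicate.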

For data set [2], the target named is T2, Energy-coupling factor transporter transmembrane protein EcfT (Lactobacillus casei) (UniProt A0A510WMC0).
T2 sequence (whole entry): T1 sequence (A0A510WMC0 whole entry)
The experiment in a line: Inhibition of Lactobacillus casei ECF-FolT assessed as inhibition of radiolabelled folic acid uptake at 50 uM pre-incubated for 10 mins followed tritium labeled folic acid addition measured after 30 mins by liquid scintillation analysis relative to control. The settings on record: Lacticaseibacillus casei, time 40.0 min. In short, it runs like this: as §1

Data set [3] concerns Enterococcus faecium. As to the kind of experiment: Antibacterial activity against vancomycin-resistant Enterococcus faecium DSM-17050 measured after 24 hrs by CLSI protocol based microbroth dilution method. Type of data set: functional. On the technique in general: Dilution methods test growth across graded concentrations, often in twofold steps.
For data set [4], the system named is Enterococcus faecium. As to the kind of experiment: Antibacterial activity against Enterococcus faecium DSM-20477 measured after 24 hrs by CLSI protocol based microbroth dilution method. The format is functional.
Data set [5] concerns Streptococcus pneumoniae. As to the kind of experiment: Antibacterial activity against Streptococcus pneumoniae DSM-20566 measured after 24 hrs by CLSI protocol based microbroth dilution method. The format is functional.
A further data set has as its system A549. As to the kind of experiment: Cytotoxicity against human A549 cells assessed as reduction in cell viability measured after 48 hrs by MTT assay. Type of data set: toxicity, cell-based. On the technique in general: Formazan colour is commonly taken as a measure of viable cells.
Data set [6] has as its system Streptococcus pneumoniae. As to the kind of experiment: Antibacterial activity against penicillin-resistant Streptococcus pneumoniae DSM-11865 measured after 24 hrs by CLSI protocol based microbroth dilution method. The format is functional.
A further data set concerns Staphylococcus aureus. The experiment in a line: Antibacterial activity against Staphylococcus aureus Newman measured after 24 hrs by CLSI protocol based microbroth dilution method. The format is functional.
Data set [7] is described as follows: Kinetic solubility of the compound. Type of data set: physicochemical. The following applies: read-out: Kinetic_solubility.
The next data set relates to HEK293. The experiment in a line: Cytotoxicity against HEK293 cells assessed as reduction in cell viability measured after 48 hrs by MTT assay. Type of data set: toxicity, cell-based, Homo sapiens.
The test system of a further data set is HepG2. As to the kind of experiment: Cytotoxicity against human HepG2 cells assessed as reduction in cell viability measured after 48 hrs by MTT assay. Type of data set: toxicity, cell-based.

`O=C(Nc1ccccc1)Nc1cc(-c2ccc(Cl)c(Cl)c2)sc1C(=O)O`: the negative logarithm of the IC50 (pIC50) (usually −log10 of the IC50, conventionally taken in molar units) in [1] is 4.84. Also, the inhibition (usually the drop in the measured response relative to a control, in per cent) in data set [2] was found to be 86.8%.

Consider `CCCCCCNc1c(-c2ccc(Cl)c(Cl)c2)csc1C(=O)O`, for which, in data set [2], the inhibition is 95.2%. Turning to `CN(Cc1ccccc1)C(=O)Nc1cc(-c2ccc(Cl)c(Cl)c2)sc1C(=O)O`, in data set [1], the pIC50 is 5.00. Besides, the inhibition in data set [2] turned out to be 86.9%. Turning to `CCCCCCNC(=O)Nc1cc(-c2cccc(C(F)(F)F)c2)sc1C(=O)O`, in [2], the inhibition was determined as 52.3%.

On to `CCN(Cc1ccccc1)C(=O)Nc1cc(-c2ccc(C)cc2)sc1C(=O)O`, for which the inhibition in [2] stood at 38.9%. As to `CCN(C(=O)Nc1cc(-c2ccc(Cl)c(Cl)c2)sc1C(=O)O)c1ccccc1`, the pIC50 in [1] is 4.98. In addition, the inhibition in [2] is 83.2%.

In the case of `CCN(Cc1ccccc1)C(=O)Nc1cc(-c2ccc(Cl)c(Cl)c2)sc1C(=O)O`, the pIC50 in data set [1] was 4.94. Further, the inhibition in data set [2] amounted to 89.4%. For the compound `O=C(NCc1ccncc1)Nc1cc(-c2ccc(Cl)c(Cl)c2)sc1C(=O)O`, the inhibition in [2] amounted to 54%. The same measure, in the same setting: next, `CCCCCCNC(=O)Nc1cc(-c2ccc(Cl)c(C(F)(F)F)c2)sc1C(=O)O`: 59%. For the compound `CCCCN(C(=O)Nc1c(-c2cc(Cl)ccc2Cl)csc1C(=O)O)c1ccccc1`, the pIC50 in data set [1] was 4.77. Also, the inhibition in [2] came to 73.4%. As to `CCCCNC(=O)Nc1cc(-c2ccc(Cl)c(Cl)c2)sc1C(=O)O`, the inhibition in data set [2] stood at 61.9%. On the same count and under the same terms, the value for `CCCCC(=O)Nc1c(-c2ccc(Cl)c(Cl)c2)csc1C(=O)O` was 31.8%. `CCN(Cc1ccccc1)C(=O)Nc1cc(-c2ccc(Oc3ccccc3)cc2)sc1C(=O)O`: the pIC50 in data set [1] was 5.00. Moreover, the inhibition in data set [2] was determined as 97%.

As for `CCCCCCNC(=O)Nc1c(C(=O)O)cccc1-c1ccc(Cl)c(Cl)c1`, in data set [2], the inhibition amounted to 65.4%. Turning to `CCCCCCNC(=O)Nc1cc(-c2cc(Cl)ccc2Cl)sc1C(=O)O`, the pIC50 in data set [1] is 4.66. Also, the inhibition in data set [2] came to 93.4%.

As to `COc1ccc(CNC(=O)Nc2cc(-c3ccc(Cl)c(Cl)c3)sc2C(=O)O)cc1`, in [2], the inhibition is 54.3%. On the same count and under the same terms, the value for `CC(C)NC(=O)Nc1cc(-c2ccc(Cl)c(Cl)c2)sc1C(=O)O` was 39.3%; that for `CCN(Cc1ccccc1)C(=O)Nc1cc(-c2ccc(OC(F)(F)F)cc2)sc1C(=O)O` was 67.2%. The same measure, in the same setting: next, `CCCCCCNC(=O)Nc1cc(-c2ccc(Cl)cc2Cl)sc1C(=O)O`: 67.9%. With `CCCCCCNC(=O)Nc1c(-c2ccc(Cl)c(Cl)c2)csc1C(=O)O`, the pIC50 in [1] is 5.22. Further, the inhibition in [2] is 90.6%.

In the case of `CCCCN(Cc1ccccc1)C(=O)Nc1cc(-c2ccc(Cl)c(Cl)c2)sc1C(=O)O`, the inhibition in data set [2] amounted to 42.5%. The same measure, in the same setting: the value for `CCCCCCNC(=O)Nc1cc(-c2ccccc2)sc1C(=O)O` was 25.1%; that for `CCCCCCNC(=O)Nc1sc(-c2ccc(Cl)c(Cl)c2)cc1C(=O)O` was 17.9%. Take `CN(C(=O)Nc1cc(-c2ccc(Cl)c(Cl)c2)sc1C(=O)O)c1ccccc1`: in [1], the pIC50 was 4.64. In data set [2], the inhibition worked out at 71.5%.

For the compound `CCN(Cc1ccccc1)C(=O)Nc1cc(-c2ccc(C#N)cc2)sc1C(=O)O`, in data set [2], the inhibition worked out at 18.3%.

As for `CCCCCCNC(=O)Nc1cc(-c2ccc([N+](=O)[O-])cc2)sc1C(=O)O`, the pIC50 in data set [1] is 4.60. For the same compound, the inhibition in data set [2] was determined as 82.1%. Turning to `CCCCN(C(=O)Nc1cc(-c2ccc(Cl)c(Cl)c2)sc1C(=O)O)c1ccccc1`, the MIC (commonly the least concentration at which growth counts as inhibited) with Enterococcus faecium [3] amounted to 2 µM (≈ 0.927 µg/mL); against Enterococcus faecium [4], 8 µM (≈ 3.71 µg/mL); against Streptococcus pneumoniae [5], 2 µM (≈ 0.927 µg/mL); against Streptococcus pneumoniae [6], 0.5 µM (≈ 0.232 µg/mL); against Staphylococcus aureus, 23 µM (≈ 10.7 µg/mL). Also, the pIC50 in the data set with A549 is under 4.00; in [1], 5.63; with HEK293, 4.28; in the data set on HepG2, 4.02. Also, the solubility kinetic in [7] came to 107 µM (≈ 49.4 µg/mL). Further, the inhibition in [2] stood at 99.6%. As for `O=C(O)c1sc(-c2ccc(Cl)c(Cl)c2)cc1NC(=O)N(Cc1ccccc1)c1ccccc1`, the pIC50 in data set [1] is 5.53. Also, the inhibition in [2] came out at 91.3%.

`O=C(NCCc1ccccc1)Nc1cc(-c2ccc(Cl)c(Cl)c2)sc1C(=O)O`: in [1], the pIC50 was 4.82. The inhibition in data set [2] is 91.7%. The like results for `CCCCCCNC(=O)Nc1cc(-c2ccc(Cl)c(Cl)c2)sc1C(=O)O` were, in that order, 4.55 and 72.2%. For `CCCCN(C(=O)Nc1c(-c2ccc(Oc3ccccc3)cc2)csc1C(=O)O)c1ccccc1`, the MIC in the data set with Enterococcus faecium [3] turned out to be 8 µM (≈ 3.89 µg/mL); in the data set on Enterococcus faecium [4] it was 16 µM (≈ 7.79 µg/mL); against Streptococcus pneumoniae [5] it was 4 µM (≈ 1.95 µg/mL); in the data set with Streptococcus pneumoniae [6] it was 16 µM (≈ 7.79 µg/mL); in the data set on Staphylococcus aureus it was 16 µM (≈ 7.79 µg/mL). Moreover, the pIC50 in the data set with A549 was 4.31; in data set [1], 5.41; in the data set on HEK293 it was 4.59; in the data set with HepG2 it was 4.24. The solubility kinetic in data set [7] was over 200 µM. Besides, in data set [2], the inhibition came out at 100%.

On to `CCCCCCNC(=O)Nc1ccsc1C(=O)O`, for which, in data set [2], the inhibition is under 10%. The same measure, in the same setting: next, `O=C(NCc1cccnc1)Nc1cc(-c2ccc(Cl)c(Cl)c2)sc1C(=O)O`: 58%; `CCN(Cc1ccccc1)C(=O)Nc1cc(-c2ccc(Br)cc2)sc1C(=O)O`: 52.3%; `CCCCCCNC(=O)Nc1cc(-c2ccc(C(F)(F)F)cc2)sc1C(=O)O`: 27.1%.

In the case of `CCCCCCNC(=O)Nc1cc(-c2ccc(Cl)cc2)sc1C(=O)O`, the inhibition in data set [2] came to 27.2%. Same read-out and setting: the value for `NC(=O)Nc1cc(-c2ccc(Cl)c(Cl)c2)sc1C(=O)O` was 42.4%. In the case of `CCCCCCNC(=O)Nc1cc(-c2cccc([N+](=O)[O-])c2)sc1C(=O)O`, in data set [1], the pIC50 is 4.36. In addition, the inhibition in [2] worked out at 65.3%.

With `CCCCN(CCc1ccccc1)C(=O)Nc1cc(-c2ccc(Cl)c(Cl)c2)sc1C(=O)O`, the inhibition in data set [2] was 57.8%. Regarding `CCCCCCNC(=O)Nc1cc(-c2cccc(Cl)c2)sc1C(=O)O`, the inhibition in [2] was determined as 36.2%. Still for that read-out and setting: the value for `O=C(O)CCCNC(=O)Nc1cc(-c2ccc(Cl)c(Cl)c2)sc1C(=O)O` was 0.2%; that for `O=C(NCc1ccccn1)Nc1cc(-c2ccc(Cl)c(Cl)c2)sc1C(=O)O` was 59%. `O=C(O)c1sc(-c2ccc(Cl)c(Cl)c2)cc1NC(=O)N(Cc1ccccc1)Cc1ccccc1`: the pIC50 in [1] was 4.62. In [2], the inhibition is 85.1%.

On to `CCCCCCNC(=O)Nc1scc(-c2ccc(Cl)c(Cl)c2)c1C(=O)O`, for which the pIC50 in [1] is 4.73. Further, the inhibition in data set [2] came to 87.5%. Take `CCN(Cc1ccccc1)C(=O)Nc1cc(-c2cc(Cl)cc(Cl)c2)sc1C(=O)O`: the inhibition in data set [2] is 22%. Regarding `Nc1c(-c2ccc(Cl)c(Cl)c2)csc1C(=O)O`, the inhibition in data set [2] is under 10%. In the case of `O=C(NCc1ccccc1)Nc1cc(-c2ccc(Cl)c(Cl)c2)sc1C(=O)O`, the pIC50 in [1] is 4.75. Further, in data set [2], the inhibition was 71.1%. With `CCCCCCNC(=O)Nc1cc(-c2ccc(OC)cc2)sc1C(=O)O`, the inhibition in [2] stood at 12.1%.
